# Bioassay records: PubChem, several laboratories
# NTR1 agonist – agonists of human NTR1, primary screen, imaging, U2OS cells, beta-arrestin-GFP, high content; activation, % at 20 µM; actives 0.17% (n = 330,000); NTR1-U2OS beta-arrestin-GFP spot imaging, agonist mode; AID 493036, 2011;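 active = activation at or above 40% of the spot to cytoplasm intensity ratio, with at least 20 cells analyzed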;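 note: 0% = DMSO without peptide and 100% = 100 nM NTR1 peptide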
# Arr AP2 block – inhibitors of beta-arrestin/AP2 binding, primary screen, biochemical, GPCR trafficking, flow cytometry | FITC-arrestin peptide / GST-AP2 beads; AP2 beta2 appendage carries R879A mutation | beta-arrestin 1 C-terminal peptide binding to AP2 beta2-adaptin appendage (human) | inhibition, % at 10 µM | actives 0.31% (n = 340,000);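 active = inhibition above a set limit, near 3 SD of compounds lacking own fluorescence, cut at about 54% in these data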;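 note: plate controls were DMSO wells for no effect and 5 µM unlabelled arrestin peptide for full effect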
#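 system = GST-tagged AP2 beta2-adaptin appendage (R879A) on 4 µm glutathione beads | reagent = FITC-labelled arrestin peptide probe, 50 nM final | schedule = compound with beads 12 min RT, then probe 1 h RT | signal = HyperCyt-sampled flow cytometry, FL1 channel, ex 488/em 535 nm | read-out = percent response from loss of bead-bound FITC fluorescence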
# Hep lipid drop – inhibitors of hepatocyte lipid droplet formation, primary screen, imaging, high-throughput imaging, BODIPY stain; inhibition, % at 6.5 µM; AML12 mouse hepatocytes, oleate lipid droplets; actives 0.4% (n = 240,000);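 active = lipid droplet intensity inhibited by at least 50%, with more than 500 cells counted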
#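 material = mouse AML12 hepatocyte cell line, fixed after treatment | also added = 100 µM oleic acid challenge | doses = compound at 6.5 µM only | schedule = overnight exposure | technique = Image-based BODIPY and DAPI two-channel analysis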
# H9c2 TAG inh – inhibitors of triacylglycerol accumulation, primary screen, cell-based, uHTS, fluorescence, H9c2 | actives 0.66% (n = 230,000) | inhibition, % at 12.5 µM | H9c2 cells, Nile Red lipid (TAG) fluorescence; cells loaded with 200 µM oleic acid | AID 651582, 2012;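 active = pattern-corrected inhibition of lipid staining of at least 50% with the nuclear-stain viability signal not falling by more than 50%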;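 note: 0% = DMSO wells and 100% = triacsin C control wells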
# B2AR ag – beta2AR agonists driving receptor internalization, primary screen, cell-based, FAP fluorogen, flow cytometry; Beta-2 adrenergic receptor (Homo sapiens), P07550; Am2.2-beta2AR cells; response, % (concentration not given with the values); actives 0.43% (n = 340,000); AID 504454, 2011;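 active = response above a set limit, near 3 SD of response in nonfluorescent compounds, cut at about 42% in these data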
# GRK2 inh – compounds blocking aptamer binding on GRK2 – biochemical, human GRK2, bead flow cytometry, HTS, primary screen; Beta-adrenergic receptor kinase 1 (Homo sapiens), P25098; FAM-aptamer displacement from GRK2; inhibition of aptamer binding, % at 10 µM; actives 0.59% (n = 330,000);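 active = inhibition of aptamer binding above 40%, roughly 3 SD of noise, on plates passing a quality check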;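 note: median bead fluorescence of bound FAM aptamer so fluorescent compounds give negative values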
# Target sequence (P25098 whole entry, looked up): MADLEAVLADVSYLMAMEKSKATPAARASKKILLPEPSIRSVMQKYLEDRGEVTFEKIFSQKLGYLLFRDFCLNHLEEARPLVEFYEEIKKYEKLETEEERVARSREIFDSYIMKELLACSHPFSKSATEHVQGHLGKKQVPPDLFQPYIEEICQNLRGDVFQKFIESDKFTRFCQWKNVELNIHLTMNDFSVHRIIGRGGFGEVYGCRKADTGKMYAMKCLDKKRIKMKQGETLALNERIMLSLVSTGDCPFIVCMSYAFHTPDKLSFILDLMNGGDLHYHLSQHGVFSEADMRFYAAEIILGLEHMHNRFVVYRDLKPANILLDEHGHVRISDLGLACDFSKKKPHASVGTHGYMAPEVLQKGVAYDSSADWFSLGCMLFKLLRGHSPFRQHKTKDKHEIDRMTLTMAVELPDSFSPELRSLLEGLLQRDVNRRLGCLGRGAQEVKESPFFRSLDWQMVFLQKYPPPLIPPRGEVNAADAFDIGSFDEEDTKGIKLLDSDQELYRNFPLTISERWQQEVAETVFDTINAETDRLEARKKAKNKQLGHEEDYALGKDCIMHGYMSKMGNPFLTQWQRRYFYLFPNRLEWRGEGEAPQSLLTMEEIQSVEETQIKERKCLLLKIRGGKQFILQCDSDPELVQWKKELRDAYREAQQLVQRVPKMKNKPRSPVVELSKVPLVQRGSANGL
# H9c2 TAG conf – triacylglycerol accumulation inhibitors, retest, confirmation, cell-based, single concentration, Nile Red fluorescence, H9c2 | actives 71% (n = 990) | inhibition, % at 12.5 µM | shares compounds with H9c2 TAG inh | AID 651629, 2012 | H9c2 lipid accumulation; cells loaded with 200 µM oleic acid;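 active = mean inhibition across replicates of 40% or more; inactive = mean inhibition below 40%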;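 note: plate controls were DMSO only wells for no effect and Triacsin C treated wells for full effect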
# * = called active by the depositor; / = no result given. A selection: hits, their analogues and other compounds. The true share with any hit is near 2%.
SMILES,NTR1 agonist,Arr AP2 block,Hep lipid drop,H9c2 TAG inh,B2AR ag,GRK2 inh,H9c2 TAG conf
O=C(CN1C(=O)NC2(CCCc3ccccc32)C1=O)c1ccccc1F (configuration not stated),1,-10,/,14,0,7,/
COc1ccc([C@H]2C[C@@H](O)[C@H](n3cc(-c4ccc(F)cc4)nn3)CN2CC2CCCCC2)cc1,/,/,/,39,/,/,/
CCOC(=O)c1cc(-c2ccccc2)sc1NC(=S)Nc1cccc(C)n1,25,4,/,69*,0,0,56*
OCC1CCCN(c2ncnc3scc(-c4ccccc4)c23)C1 (configuration not stated),1,32,15,-11,-2,0,/
CC(C)(C)N1C(=O)[C@H]2[C@@H](c3ccc(Br)cc3)N3C(=O)N(c4ccc(Br)cc4)C(=O)[C@@]3(Cc3ccccc3)[C@H]2C1=O,2,1,4,60*,-6,0,54*
Cc1c(C(=O)NCCC2=CCCCC2)oc2ccc(S(=O)(=O)N3CCC4(CC3)OCCO4)cc12,4,4,6,52*,8,0,33
O=C(c1ccc(F)cc1)C1CCN(C(=O)NC2CCCCC2)CC1,0,26,/,50*,-3,0,29
O=C(Nc1cccc(C(F)(F)F)c1)c1cc(S(=O)(=O)N2CCCCC2)ccc1N1CCOCC1,0,-1,-10,20,10,0,/
CCOC(=O)C(C)Oc1cccc2c(=O)n(CC(=O)NCc3ccc4c(c3)OCO4)ccc12 (configuration not stated),-1,-1,/,54*,31,1,55*
CSc1ccc(C2=C/C(=C3/SC(=S)NC3=O)c3ccccc3O2)cc1,/,5,/,59*,4,/,58*
COc1ccc(NC(=O)C2(C)Cc3c(-c4cccc(C(N)=O)c4)ccnc3O2)cc1 (configuration not stated),/,/,/,61*,/,/,53*
CCOc1cc(/C=N\NC(=O)c2ccc(NC(=O)C(C)(C)C)cc2)ccc1OC(=O)c1cccc(C)c1,4,-3,/,64*,15,0,37
CC(=O)Oc1cc(C(=O)OCC(=O)N2CCc3ccccc3C2)cc(OC(C)=O)c1OC(C)=O,1,12,/,12,0,8,/
CCn1cc(CCC(=O)NCc2ccccc2OC)c2ccccc21,0,2,4,/,14,1,/
O=C(c1cc(-c2ccncc2)nc2c(Cl)cccc12)N1CCN(c2ccccc2F)CC1,9,-1,-48,56*,17,0,69*
Cc1onc(-c2ccc(Cl)cc2Cl)c1-c1csc(N/N=C/c2ccccc2)n1,5,-16,5,61*,2,0,42*
CCN(CC)c1ccc(C(=O)NNC(=O)C2CCN(c3ncnc4sc(C)c(C)c34)CC2)cc1,/,/,/,11,/,/,/
COc1cc(CC(=O)OCC(=O)c2ccc3c(c2)OCCO3)cc(OC)c1OC,2,-20,-90,68*,2,0,49*
O=C(NCCc1nc2ccccc2[nH]1)c1ccco1,2,-8,/,15,-3,0,/
COC(=O)c1ccccc1NC(=O)COC(=O)CSc1nnc(N)s1,-1,-7,-5,7,-3,5,/
Nc1ncnc2c1ncn2C1C=C(CO)C(O)C1O (configuration not stated),/,10,/,75*,3,/,76*
CCOc1ccc(CC2c3cc(OCC)c(OCC)cc3CCN2C(=O)c2cc(OC)c(OC)c(OC)c2)cc1OCC (configuration not stated),0,-1,/,62*,-8,5,36
CCO[C@@H]1OC(C(=O)N2CCN(Cc3ccccc3)CC2)=C[C@H](c2ccc(C(F)(F)F)cc2)[C@H]1CCCO,3,9,-9,53*,2,2,52*
CSCCNC(=O)c1ccc2nc(C3CCCCC3)oc2c1,0,8,-8,/,5,1,/
CC(=O)c1cn(CC(=O)NCc2ccc3c(c2)OCO3)c2ccccc12,2,-8,-3,-31,4,0,/
SMILES,NTR1 agonist,Arr AP2 block,Hep lipid drop,H9c2 TAG inh,B2AR ag,GRK2 inh,H9c2 TAG conf
COc1ccc(NC(=O)CCN2C(=O)c3ccccc3C2=O)c(OC)c1,1,-8,-13,/,-1,2,/
CC(=O)c1cccc(-c2ccnc3c2CC(C(=O)NCc2ccco2)O3)c1 (configuration not stated),/,/,/,57*,/,/,59*
CC(=O)Oc1[nH]c(=O)c2cccc3c2c1CCC3,/,/,/,-6,/,/,/
CCOc1cc(N2CCOCC2)c(OCC)cc1NC(=O)CC12CC3CC(CC(C3)C1)C2,4,-3,-1,74*,9,1,47*
O=C(CSc1nc2ccc(Nc3nc(N4CCOCC4)nc(N4CCOCC4)n3)cc2s1)Nc1ccccc1F,6,-11,9,73*,2,3,78*
Cc1ccc(-c2csc(NC(=O)CSc3nc4ccccc4c(=O)n3CCCN(C)C)n2)cc1,11,16,4,70*,13,0,83*
Cc1ccc(NC(=O)CCN2C(=O)NC3(CCCC3)C2=O)c(C)c1,3,-9,/,-17,-12,0,/
CCN(CC)CCNC(=O)c1ccc(NC(=O)Cc2ccc(OC)c(S(=O)(=O)N3CCOCC3)c2)cc1,/,-6,/,2,-5,/,/
COc1ccc(CNC(=O)OCCN2CCN(S(=O)(=O)c3ccc(C)cc3)CCC2=O)cc1,-3,13,-6,72*,-18,0,1
